Sampled rows, rich in hits. Any-hit rate of the full collection: about 1.9%.
Autophagy mod – alters autophagy in cells | MEF GFP-LC3 puncta imaging; test concentration mostly 10 µM | calls only at 10 µM (by protocol) | 0.98% of 190,000 active | AID 463193;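 active means percentage of spot-positive cells more than 3 SD above its plate mean, without a fluorescence outlier flag or 80% toxicity; inconclusive means no clear call, values can overlap the other calls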;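 further: spot-positive cell cutoff set from DMSO-treated cells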
MT stabilizer – stabilizes microtubules in HeLa cells. HeLa tubulin immunostaining HCS, 24 h; share of cells brighter than vehicle mean+2SD. % tubulin-high responders, % at 10 µM. 0.83% of 200,000 active;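 active means plate Z-score above 3 for both tubulin-high and condensed-nucleus cell shares, with cell loss under 80%, at 10 µM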;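 further: anti alpha tubulin signal scored within the nucleus-defined area of each cell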
HSV replic up – increases HSV replication in cells. AID 1956. HSV replication augmentation in cells, fold increase. maximum fold increase. 0.005% of 220,000 active; in the data active means maximum fold increase above about 1.5; inconclusive means no clear call, values can overlap the other calls; tested in PC3 cells
Furin inh – blocks human furin protease activity | 0.061% of 220,000 active | purified furin, fluorogenic substrate cleavage | inhibition, % at 20 µM or 30 µM | P09958; in the data active means inhibition above about 25%
Target sequence (P09958 108-714 limits assumed): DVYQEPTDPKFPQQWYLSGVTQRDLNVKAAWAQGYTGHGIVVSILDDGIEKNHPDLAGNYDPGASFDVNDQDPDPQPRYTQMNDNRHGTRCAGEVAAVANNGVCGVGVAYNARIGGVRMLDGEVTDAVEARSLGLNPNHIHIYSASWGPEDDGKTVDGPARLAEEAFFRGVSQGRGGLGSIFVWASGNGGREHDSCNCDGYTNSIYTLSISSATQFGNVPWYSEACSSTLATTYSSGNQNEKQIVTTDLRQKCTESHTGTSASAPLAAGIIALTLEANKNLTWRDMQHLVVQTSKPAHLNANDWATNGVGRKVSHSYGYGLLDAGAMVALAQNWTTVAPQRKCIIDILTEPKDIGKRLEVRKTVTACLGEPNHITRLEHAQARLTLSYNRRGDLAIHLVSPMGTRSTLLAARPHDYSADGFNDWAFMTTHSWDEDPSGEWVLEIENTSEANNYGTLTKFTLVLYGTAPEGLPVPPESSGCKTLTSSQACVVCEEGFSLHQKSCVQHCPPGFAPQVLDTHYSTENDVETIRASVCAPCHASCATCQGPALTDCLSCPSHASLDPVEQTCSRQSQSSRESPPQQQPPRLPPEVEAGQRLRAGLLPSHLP
bCat nuc transl – alters nuclear translocation of beta-catenin in HeLa cells | AID 1665 | immunofluorescence imaging | nuclear translocation activity, % at 5 µM | 0.3% of 190,000 active;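 active means nuclear translocation activity above 50% at 5 µM, with a well cell count of 50 or more; inconclusive means wells under 50 cells across six images, flagged as toxic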;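 further: per-cell ratio of nuclear to cytoplasmic median beta-catenin stain intensity; plate controls were DMSO negative control for no effect and GSK-3 inhibitor IX positive control for full effect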
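Assay system: human HeLa cells, native beta-catenin; doses: 5 µM primary, 0.02–20 µM confirmation; incubation: compound treatment 24 h, 37°C, 5% CO2; technique: fluorescence imaging of beta-catenin antibody stain plus DAPI; measure: % activation, nuclear-to-cytoplasmic median beta-catenin signal ratio per cell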
Insulin prom up – MIN6 insulin promoter up-regulation. z-score at 5 µM. 0.3% of 190,000 active. MIN6 insulin promoter-GFP reporter, high-content imaging; stronger effect = higher value. AID 1625;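 active means z-score above 3 at 5 µM with at least 500 cells counted in the well; inconclusive means wells under 500 cells, flagged as cytotoxic or low count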
An asterisk follows results filed as active; i = inactive; ? = inconclusive; . = no result given; + = active, no number.

SMILES | Autophagy mod | MT stabilizer | HSV replic up | Furin inh | bCat nuc transl | Insulin prom up
O=C(CSc1n[nH]c(=O)n1-c1cccnc1)N1CCOCC1 | . | . | i | -9 | 0 | -0.11
Cc1cc(C)nc(/N=C(\N)Nc2ccc(SC(F)F)cc2)n1 | . | . | i | -13 | 0 | -0.45
CCOC(=O)c1[nH]c(C)c(C(=O)N2CCN(c3ccccc3OC)CC2)c1C | i | 5 | i | 1 | 1 | 0.48
CCCCNC(=S)N(C)/N=C/c1c(C)[nH]c2ccccc12 | + | 2 | i | -3 | . | 0.81
COc1ccc(CCN2C(=O)CSC2c2ccc(OC)c(OC)c2)cc1OC (centres undefined) | i | 2 | i | -28 | 1 | -0.35
c1ccc(Nc2nc(NCC3CCCO3)c3ccccc3n2)cc1 (centres undefined) | i | 4 | i | -24 | 0 | -0.87
CCN(CCCNC(=O)CN1C(=O)COc2ccccc21)c1ccccc1 | i | 2 | i | -26 | -2 | -1.1
CCOC(=O)c1ccc(NC(=O)C2=C(C)Nc3nc(CCCO)nn3C2c2ccc(OC)cc2)cc1 (centres undefined) | i | 2 | i | -6 | . | .
CC1CCCN(c2nc3c(c(=O)n(C)c(=O)n3C)n2CCSc2nc3ccccc3s2)C1 (centres undefined) | i | 2 | i | -13 | -2 | 3.2*
Cc1ccc(-c2nnc3n2N=C(c2ccc(Br)cc2)CS3)cc1 | i | 4 | i | -33 | 0 | 1.3
CCOC(=O)C1CCCN(C(=O)c2ccc(Cn3c(=S)[nH]c4cc(C(=O)OC)ccc4c3=O)cc2)C1 (centres undefined) | i | 18* | i | -14 | . | -0.16
COc1ccc([C@H]2/C=C\CN(C(=O)[C@H](Cc3ccccc3)NC(=O)OCC3c4ccccc4-c4ccccc43)CC(=O)N2Cc2ccc(F)cc2)cc1 | . | . | i | . | . | .
Cc1cc(C)c(C(=O)O)c(CC(C)(C)C(=O)O)c1 | . | . | i | -12 | -2 | 3.1*
O=C1CC(c2ccccc2)CC(O)=C1C=NCCCN1CCOCC1 (centres undefined) | i | 1 | i | -16 | 53* | .
CNc1ccc(Br)cc(C(=O)/C=C/c2ccc(OC)cc2OC)c1=O | i | 4 | i | 4 | -4 | 0.38
COc1ccc(C2C(CC(=O)O)=C(O)C(=O)N2c2ccccc2)cc1 (centres undefined) | i | 3 | i | -17 | -2 | 0.88
Brc1ccc(C2=Nn3c(nnc3-c3n[nH]c4c3CCC4)SC2)cc1 | i | 34* | i | -16 | 146* | -0.53
CCCOP(=O)(c1ccc(N(C)C)cc1)C(Nc1ccccc1)c1ccc(N(C)C)cc1 (centres undefined) | i | 4 | i | 28* | -1 | 0.31
O=C(CN1C(=O)/C(=C/c2c(F)cccc2Cl)Oc2ccccc21)NCc1ccco1 | i | 19* | . | -20 | 3 | 0.09
O=C(Cc1cccs1)Nc1cccc(-c2nnc(-c3ccco3)o2)c1 | i | 2 | i | -11 | 1 | -0.46
Cc1ccc2nc(SCC(=O)Nc3ccccc3N3CCOCC3)c(C#N)cc2c1 | + | 46* | . | -23 | -6 | 1.2
CN(C)c1ccc(/C=N/NC(=O)c2ccccc2)cc1 | i | 14* | i | -4 | 2 | -0.21
O=[N+]([O-])c1ccc(N/N=C/c2cccc(O)c2O)c(S(=O)(=O)N2CCOCC2)c1 | + | 5 | i | -21 | 2 | -1.5
COC(=O)c1ccc(NC(=O)CN2CCN(c3cccc(Cl)c3)CC2)cc1 | i | 2 | i | -18 | 2 | 0.62
COc1cccc(C2=CC(c3ccccc3)n3nnnc3N2)c1 (centres undefined) | i | 32* | . | -33 | . | .
SMILES | Autophagy mod | MT stabilizer | HSV replic up | Furin inh | bCat nuc transl | Insulin prom up
Cc1nc(Cl)nc(N(C)c2ccccc2)c1[N+](=O)[O-] | . | . | i | -9 | 0 | -0.25
CCc1ccc(-c2csc3[n+]2CCN3C(C)=O)cc1 | i | 3 | i | -5 | -5 | 0.7
O=C(Cc1ccc(-c2ccccc2)cc1)NCc1cccnc1 | i | 13* | i | -34 | 45 | 0.59
O=C1CC(c2cccc(Br)c2)c2cc3c(cc2N1)CCC3 (centres undefined) | i | 28* | . | -6 | 0 | -2
Cc1cc(C)cc(NC2=NC3(CCCCC3)N=C(N)N2)c1 | i | 47* | i | -12 | 9 | 0.17
O=C(CSc1nnc2c(n1)[nH]c1ccccc12)NCc1ccco1 | i | 8 | i | -4 | 0 | -0.27
Cc1nc2c(C)cccc2cc1C(=O)N/N=C/c1ccc(N(C)C)cc1 | i | 40* | i | -16 | 39 | 0.63
COc1ccc2c(C)cc(SCC(=O)N3CCOCC3)nc2c1 | i | 3 | ? | -26 | -4 | 0.93
CN(C)CCCN(C(=O)c1cccs1)c1nc(-c2ccccc2)cs1 | + | 4 | i | -11 | -4 | -1.5
Fc1ccc(NC(=S)NC2CCN(Cc3ccccc3)CC2)cc1 | i | 3 | i | -28 | 0 | 0.08
CCOC(=O)N1CCN(C(=S)NC2CCCCC2)CC1 | i | 3 | i | -20 | -1 | .
COc1ccc(-c2[nH]ncc2N=Nc2cc(C)cc(C)c2)cc1 | i | 16* | i | -12 | 12 | -0.53
Cc1ccc(NC(=O)NCCCN2CCOCC2)cc1 | i | 2 | i | -28 | . | .
Cc1nc2ccccc2n1CC(=O)OCC(=O)NC1CC1 | + | 3 | i | -7 | -1 | -0.55
CC(/C=C/c1ccccc1)=N/NC(=O)c1cnccn1 | i | 3 | i | 27* | 6 | .
O=[N+]([O-])c1ccc(N/N=C/c2c[nH]c3ccccc23)c(S(=O)(=O)Nc2ccc(Cl)cc2)c1 | + | 4 | . | -3 | 1 | .
Cc1c(Cc2ccc3c(c2)OCO3)sc(NC(=O)c2ccccc2)c1C(N)=O | i | 6 | i | -19 | 0 | -0.04
COc1ccc(C2C=C(c3ccc(Br)s3)Nc3ncnn32)cc1OC (centres undefined) | i | 29* | ? | -5 | 58* | -0.39
N#Cc1c(C(F)(F)F)cc(-c2ccco2)nc1SCc1ccncc1 | i | 10 | ? | -35 | 4 | 1.9
COc1cccc(C(=O)/C=C/Nc2cc(C)ccc2O)c1 | + | 2 | i | 4 | . | 0.75
O=C(Nc1ccccc1F)C1CCCN(S(=O)(=O)c2ccccc2)C1 (centres undefined) | i | 3 | i | -9 | -3 | -0.05
COCC(C)NCc1cccc(C)c1 (centres undefined) | i | 4 | i | -25 | 2 | -0.33
Cc1ccccc1-n1nnnc1-c1ccccc1 | i | 6 | i | -18 | -3 | -0.12
CCN(CC)c1ccc(/C=C(/C#N)C(=O)NCc2ccccc2)o1 | + | 2 | ? | 2 | 1 | 3
CC1=C(C)C(=O)NC(Nc2nc(C)c3cc(C)cc(C)c3n2)N1 (centres undefined) | + | 8 | . | -22 | . | .
CS(=O)(=O)N1CCN(C(=O)COc2ccccc2)CC1 | + | 3 | i | -21 | -1 | -0.19

Assay outcomes as filed in PubChem.
